Screening results as filed in PubChem.
Hits are enriched below; roughly 3.1% of the tested compounds scored in any of these assays.
KCNQ1 block – human KCNQ1 channel inhibition; AID 2642; CHO-K1 KCNQ1, FluxOR thallium flux fluorescence; hits give high values; 310,000 compounds, 1.3% hits; B-score at 10 µM;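 active = compounds whose thallium flux B-score, printed positive for inhibition, exceeds three library SD while starting fluorescence stays within three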;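 also: channel opened by potassium depolarization with thallium stimulus after 20 min compound exposure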
Target sequence (P51787 whole entry, looked up): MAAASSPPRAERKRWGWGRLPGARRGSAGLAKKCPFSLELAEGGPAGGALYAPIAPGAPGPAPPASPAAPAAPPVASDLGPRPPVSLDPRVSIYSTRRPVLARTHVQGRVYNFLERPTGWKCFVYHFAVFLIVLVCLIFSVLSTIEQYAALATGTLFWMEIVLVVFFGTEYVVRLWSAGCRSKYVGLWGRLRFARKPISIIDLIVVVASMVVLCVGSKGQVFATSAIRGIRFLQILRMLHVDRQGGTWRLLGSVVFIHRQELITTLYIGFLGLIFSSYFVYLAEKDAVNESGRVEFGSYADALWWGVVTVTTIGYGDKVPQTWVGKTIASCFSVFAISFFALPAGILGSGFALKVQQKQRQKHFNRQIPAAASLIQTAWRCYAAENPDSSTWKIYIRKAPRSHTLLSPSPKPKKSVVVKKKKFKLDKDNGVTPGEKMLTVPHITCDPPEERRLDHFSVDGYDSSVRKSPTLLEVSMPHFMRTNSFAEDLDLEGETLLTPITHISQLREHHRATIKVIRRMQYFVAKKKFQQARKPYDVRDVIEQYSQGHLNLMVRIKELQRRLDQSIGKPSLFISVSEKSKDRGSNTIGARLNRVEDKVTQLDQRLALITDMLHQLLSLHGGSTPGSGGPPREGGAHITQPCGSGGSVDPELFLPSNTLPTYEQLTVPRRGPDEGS
KCNK9 inh – blocks the human KCNK9 two-pore domain potassium channel. Q9NPC2. HEK293 KCNK9, FluxOR thallium flux fluorescence; hits give low values. B-score at 10 µM. 310,000 compounds, 1.2% hits;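 active = ratio B-score over 3 SD below the library mean, with starting fluorescence within 5 SD of its mean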;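 also: negative B-score means less thallium flux so channel inhibition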
KCNQ1 act – potentiators or activators of human KCNQ1 potassium channel; P51787; B-score at 10 µM; CHO-K1 KCNQ1, thallium flux FluxOR fluorescence; hits give high values; 310,000 compounds, 0.35% hits;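 active = fluorescence ratio B-score, a plate-corrected score, at least three library SD, with initial intensity B-score within 5 SD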
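assay system = KCNQ1-transfected CHO-K1 cells | medium = assay buffer with matched DMSO | probe or stimulus = depolarizing K+/Tl+ stimulus, K2SO4 and Tl2SO4 each 12.5 mM in 5x stock | dosing = single dose | incubation = dye 90 min, compound 20 min, room temperature | detection = kinetic FluxOR fluorescence, 10 s baseline plus 110 s post-stimulus | evaluation = ratio B score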
KCNK3 block – human KCNK3 channel inhibition, primary screen; O14649; CHO-KCNK3 thallium flux, FluxOR fluorescence; hits give low values; B-score at 10 µM; 340,000 compounds, 0.84% hits;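 active = B-score under library mean minus 4 SD, starting fluorescence ratio at most library mean plus 5 SD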;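 also: more negative B-score means stronger inhibition of thallium flux through KCNK3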
hERG protect – compounds protecting human hERG from proarrhythmic drug block | AID 1511 | 310,000 compounds, 0.51% hits | activation (rescue from dofetilide block), less the hit threshold, % at 10 µM | CHO-hERG, FluxOR thallium flux, dofetilide IC70 present;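 active = activation above the mean of controls blocked by dofetilide plus 5 SD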;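 also: thallium influx through hERG after potassium depolarization seen as dye fluorescence rise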
KCNQ1 inh valid – confirmation of human KCNQ1 potassium channel inhibitors; shares compounds with KCNQ1 block; KCNQ1 cell line, FluxOR thallium flux fluorescence; inhibition, % at 10 µM; 1,600 compounds, 93% hits;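 active = primary screen active, with duplicate mean exceeding buffer control mean plus 3 SD of buffer wells, cut at about 28% in these data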;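 also: 0% = buffer control ratio and 100% = XE991 inhibitor control ratio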
CHO KCNQ1 ctr – KCNQ1 inhibitor counter-screen hit in parental CHO cells; shares compounds with KCNQ1 block; parental CHO-K1, FluxOR thallium flux fluorescence ratio; hits give low values; zero means no signal rise above baseline; fluorescence ratio (Tl flux) at 10 µM; 1,600 compounds, 21% hits;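 active = mean of duplicate thallium-flux fluorescence ratios in parental host cells more than 5 SD below the buffer control mean, cut at about 0.38 in these data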;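 also: ratio is peak minus minimum fluorescence divided by baseline fluorescence; actives read low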
KCNQ1 APC inh – confirmation of human KCNQ1 potassium channel inhibitors by electrophysiology | AID 624120 | shares compounds with KCNQ1 block | KCNQ1-CHO cells, automated patch clamp current | 490 compounds, 20% hits | calls only at 10 µM;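 active = KCNQ1 current drop exceeding 3 SD of negative control wells, seen in both duplicate runs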;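 also: steady state current during a 2 s step from -80 to +40 mV; negative values mean current inhibition and positive values mean potentiation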
KCNQ2 inh – selectivity of KCNQ1 inhibitors: inhibition of rat KCNQ2 channel | shares compounds with KCNQ1 block | 1,600 compounds, 71% hits | KCNQ2 cells, FluxOR thallium flux fluorescence | inhibition, % at 10 µM;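 active = mean percent inhibition of the KCNQ2 thallium signal more than 5 SD above the buffer-only control wells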;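 also: KCNQ2 expressed in CHO cells; 0% = buffer control wells and 100% = XE-991 inhibitor control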
KCNQ1 KCNE1 spec – KCNQ1 inhibitor that also blocks human KCNQ1/KCNE1 channel. shares compounds with KCNQ1 block. AID 652147. 1,600 compounds, 77% hits. KCNQ1/KCNE1 cells, FluxOR thallium flux fluorescence. inhibition, % at 10 µM;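 active = mean percent inhibition of duplicate wells above the buffer-only control mean plus 3 SD of those controls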;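 also: 0% = buffer only wells and 100% = XE-991 inhibitor control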
An asterisk follows results filed as active; i = inactive; . = not tested or not shown; + = active, no number.

SMILES	KCNQ1 block	KCNK9 inh	KCNQ1 act	KCNK3 block	hERG protect	KCNQ1 inh valid	CHO KCNQ1 ctr	KCNQ1 APC inh	KCNQ2 inh	KCNQ1 KCNE1 spec
Cc1ccc(S(=O)(=O)N2CCCc3cc(NC(=O)c4c(F)cccc4F)ccc32)cc1	7*	i	i	i	-7	66*	0.44	.	85%*	100%*
CSc1ccc(CN2CCCN(C)CC2)cc1	i	i	i	i	-5	.	.	.	.	.
O=C(O)c1ccc(NC(=O)c2ccccc2NC(=O)c2cccc(F)c2)cc1	i	i	i	i	-3	.	.	.	.	.
COc1ccccc1NC(=O)CSc1nncs1	.	.	.	i	.	.	.	.	.	.
COc1cccc(C2CC(c3cccs3)=NN2C(=O)CSc2nc3c(cnn3-c3ccc(F)cc3)c(=O)[nH]2)c1OC (configuration not stated)	15*	i	i	i	-7	116*	0.42	i	71%*	85%*
N#CC1=C(N)Oc2cc(O)c(Cl)cc2C1c1cccnc1 (configuration not stated)	i	i	i	i	-25	.	.	.	.	.
Cc1ccc(NC(=S)NC2CCCCC2)cc1S(=O)(=O)N(C)C	7*	i	i	i	-19	132*	0.52	i	107%*	i
CCn1c(C)nc2cc(C(=O)OC(C(F)(F)C(F)F)C(F)(F)C(F)F)ccc21	9*	i	i	i	-22	131*	0.4	i	89%*	116%*
O=C(NCC1CCCO1)c1cccc(S(=O)(=O)Nc2ccc(F)cc2)c1 (configuration not stated)	.	.	.	i	.	.	.	.	.	.
COC(CNC(=O)c1ccc2c3c(onc13)-c1ccccc1C2=O)OC	6*	i	i	i	-46	+	0.086*	.	i	i
O=C(CCc1ccccc1)c1c(O)cc(O)cc1O	10*	i	i	i	-38	123*	0.37*	.	102%*	177%*
CC1CN(CCN2CC(C)N(C=O)CC2C)C(C)CN1C=O (configuration not stated)	.	.	.	i	.	.	.	.	.	.
CCCc1ccc(C(C)NC(=S)NC2CCCCC2)cc1 (configuration not stated)	6*	i	i	i	-3	46*	0.73	.	i	i
CCCCn1c(N)c(N(CCC(C)C)C(=O)C2CCCN(C(=O)c3ccc(Cl)cc3)C2)c(=O)[nH]c1=O (configuration not stated)	i	i	i	i	-12	.	.	.	.	.
Oc1ccccc1N1CCN(c2ncnc3scc(-c4ccccc4)c23)CC1	6*	-8*	i	i	-19	112*	0.41	i	91%*	156%*
Cc1ccccc1C(=O)Nc1ccc2c(C#N)c3nc4ccccc4nc3n2c1	8*	i	i	i	-12	32*	0.52	.	64%*	i
CCC(C)n1c(NC(=O)c2ccccc2)c(C#N)c2nc3ccccc3nc21 (configuration not stated)	8*	i	i	i	-15	82*	0.44	.	64%*	i
O=C(Nc1nc2c(s1)COc1ccccc1-2)c1cccs1	7*	i	i	i	-16	44*	0.52	.	102%*	64%*
S=C(NCc1cccs1)Nc1cc(Cl)cc(Cl)c1	6*	i	i	i	-10	34*	0.54	.	78%*	i
COc1ccc(CCNC(=O)c2cc(C(=O)c3cc(C)ccc3O)cn(CCc3ccc(OC)cc3)c2=O)cc1	i	i	i	i	-33	.	.	.	.	.
